According to ChEMBL document CHEMBL1143591, “Synthesis and biological evaluation of 11-substituted 6-aminobenzo[c]phenanthridine derivatives, a new class of antitumor agents” (2005):

What was measured:
Assay type in all cases: functional
Conditions in all cases: Homo sapiens
HL-60 = assay: Concentration required to inhibit 50% cell growth of HL-60 Leukemia cell line
Procedure, shortened: (§1)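 Tested in the NCI in vitro Human Tumor Cell Line Screen. The GI50 is the concentration that causes 50% inhibition of net cell growth and is reported as the log of the molar concentration. If that level is not reached or is exceeded, the value is given as greater or less than the highest or lowest drug concentration.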

K562 = assay: Concentration required to inhibit 50% cell growth of K-562 Leukemia cell line; procedure, shortened: as §1
MOLT-4 = assay: Concentration required to inhibit 50% cell growth of MOLT-4 Leukemia cell line; procedure, shortened: as §1
CCRF-CEM = assay: Concentration required to inhibit 50% cell growth of CCRF-CEM Leukemia cell line; procedure, shortened: as §1
RPMI-8226 = assay: Concentration required to inhibit 50% cell growth of RPMI-8226 Leukemia cell line; procedure, shortened: as §1

Row | GI50 (HL-60) [µM] | GI50 (K562) [µM] | GI50 (MOLT-4) [µM] | GI50 (CCRF-CEM) [µM] | GI50 (RPMI-8226) [µM] | SMILES
1 | 7.08 | 2.82 | 2.95 | 1.12 | 2.4 | COc1ccc([C@H]2Cc3ccccc3-c3nc(N)c4ccccc4c32)cc1OC
2 | 5.5 | 3.09 | 4.79 | 3.55 | 3.31 | Nc1nc2c(c3ccccc13)[C@@H](c1ccc3c(c1)OCO3)Cc1ccccc1-2
3 | 6.76 | 4.27 | 3.47 | 20.9 | 4.27 | COc1ccc([C@H]2Cc3ccccc3-c3nc(N)c4ccccc4c32)c(OC)c1OC
4 | 1.7 | 0.813 | 2.63 | 2.63 | 1.82 | COc1cc([C@H]2Cc3ccccc3-c3nc(N)c4ccccc4c32)cc(OC)c1OC
5 | 0.309 | 0.219 | 0.933 | 0.309 | 0.363 | COc1ccc(-c2cc3ccccc3c3nc(N)c4ccccc4c23)c(OC)c1
6 | 0.38 | 0.339 | 0.437 | 0.372 | 0.288 | COc1ccc(-c2cc3ccccc3c3nc(N)c4ccccc4c23)c(OC)c1OC
7 | 0.0631 | 0.0794 | 0.372 | 0.288 | 0.24 | COc1cc(-c2cc3ccccc3c3nc(N)c4ccccc4c23)cc(OC)c1OC
8 | 13.8 | 7.59 | 15.5 | 17.8 | 4.68 | COc1ccc(OC)c([C@H]2Cc3ccccc3-c3nc(N)c4ccccc4c32)c1
9 | 4.47 | 0.794 | 3.31 | 4.07 | 2.82 | Nc1nc2c3ccccc3cc(-c3ccc4c(c3)OCO4)c2c2ccccc12
10 | 4.17 | 3.09 | 3.72 | 3.31 | 2.82 | Nc1nc2c(c3ccccc13)[C@@H](c1ccco1)Cc1ccccc1-2
11 | 0.437 | 4.07 | 1.2 | 9.77 | 4.57 | Nc1nc2c3ccccc3cc(-c3ccco3)c2c2ccccc12
12 | 8.13 | 1.62 | 14.5 | 13.8 | 5.01 | COc1ccc([C@H]2Cc3ccccc3-c3nc(N)c4ccccc4c32)cc1O
13 | 0.0617 | 0.0457 | 0.234 | 0.17 | 0.126 | COc1ccc(-c2cc3ccccc3c3nc(N)c4ccccc4c23)cc1OC
14 | 0.288 | 0.282 | 0.631 | 0.871 | 0.427 | COc1cc([C@H]2Cc3ccccc3-c3nc(N)c4ccccc4c32)cc(OC)c1O
